{"source": "paper PMC13252795", "about": "(International journal for parasitology, 2017)", "key": {"[1]": {"target": "recombinant BbCDPK1 (rBbCDPK1) (Besnoitia besnoiti, UniProt A0A290U7L2)", "experiment": "BbCDPK1 enzymatic activity inhibition, Kinase-Glo luciferase assay", "type": "biochemical"}, "[2]": {"tested_on": "Marc-145 cells", "experiment": "Mammalian cell toxicity, XTT cell viability assay", "type": "cell-based", "conditions": "uninfected Marc-145 cells, 5 μM, 72 h", "method_in_brief": "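Exponential-phase Marc-145 cells were seeded at 2 × 10^5 cells/mL together with test compound dissolved in DMSO, in quadruplicate, and grown 72 h at 37 °C in humidified 5% CO2. XTT reagent was then added for 4 h, and […]. Percent growth inhibition was calculated relative to the DMSO vehicle.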"}, "[3]": {"tested_on": "B. besnoiti tachyzoites (Bb-Spain1) in Marc-145 cells", "experiment": "Short term dose-response assays, EC50 and EC99 determination by qPCR", "type": "cell-based, Besnoitia besnoiti"}, "[4]": {"tested_on": "B. besnoiti tachyzoites (Bb-Spain1) in HFF cells", "experiment": "Transmission electron microscopy of B. besnoiti-infected HFF treated with BKIs", "type": "cell-based, Besnoitia besnoiti", "conditions": "5 μM, HFF cells, 4, 6 and 8 days; listed as BKI-1294"}, "[5]": {"conditions": "cattle; ref Huang et al., 2015; Schaefer et al., 2016; Hulverson et al., 2017; cited from earlier work"}}, "data": [{"compound": "CCOc1ccc2cc(-c3nn(CC4CCN(C)CC4)c4ncnc(N)c34)ccc2c1", "note": "[Compound 1294]", "values": [{"measurement": "IC50 values against BbCDPK1 (in words)", "setting": "[1]", "result": "lower nanomolar range"}, {"measurement": "Percentage of cytotoxicity compared to DMSO-treated negative control", "setting": "[2]", "result": 5.2, "unit": "%"}, {"measurement": "EC99 (B. besnoiti)", "setting": "[3]; BKI added at 0 hpi, 3-day proliferation assay, qPCR, Marc-145 cells", "result": 2.38, "unit": "µM"}, {"measurement": "EC50", "setting": "[3]; Besnoitia besnoiti, MARC145, 72 h, read-out: EC50 (B. besnoiti)", "result": 45, "unit": "nM"}, {"measurement": "Effect on ultrastructure of tachyzoites (TEM)", "setting": "[4]", "result": "formed multinucleated complexes"}, {"measurement": "Plasma levels achieved", "setting": "[5]", "result": "up to 5 μM"}]}]}
